ChEMBL document CHEMBL1932939, “Synthesis and cytotoxic evaluation of thiourea and N-bis-benzothiazole derivatives: a novel class of cytotoxic agents” (Bioorg Med Chem Lett, 2012)

What was measured:
[1] = system: U-937; assay: Cytotoxicity against human U937 cells after 48 hrs by MTT assay; format: functional, cell-based
Summary of the method: (§1)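 IC50 is taken as the concentration that gives a 50% drop in cell number relative to control cultures grown without inhibitor. Etoposide serves as the standard positive-control drug.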

[2] = system: THP-1; assay: Cytotoxicity against human THP1 cells after 48 hrs by MTT assay; format: functional, cell-based; settings: THP-1, 48 h; summary of the method: as §1
[3] = system: B16-F10; assay: Cytotoxicity against mouse B16F10 cells after 48 hrs by MTT assay; format: functional, cell-based; settings: B16-F10, 48 h; summary of the method: as §1
[4] = system: THP-1; assay: Ratio of IC50 for human U937 cells to IC50 for human THP1 cells after 48 hrs by MTT assay; format: functional
[5] = system: THP-1; assay: Ratio of IC50 for mouse B16F10 cells to IC50 for human THP1 cells after 48 hrs by MTT assay; format: functional

Structure (SMILES): Cc1ccc2nc(Nc3nc4ccc(F)cc4s3)sc2c1
- IC50 ([1]; Homo sapiens, U-937, 48 h): > 50 µM
- IC50 [2]: > 50 µM
- IC50 [3]: 29.6 µM

Structure (SMILES): Fc1ccc2nc(NC(=S)Nc3ccccc3)sc2c1
- IC50 ([1]; Homo sapiens, U-937, 48 h): > 50 µM
- IC50 [2]: 46.6 µM
- IC50 [3]: > 50 µM

Structure (SMILES): Fc1ccc(NC(=S)Nc2nc3ccccc3s2)cc1
- IC50 ([1]; Homo sapiens, U-937, 48 h): 32 µM
- IC50 [2]: 26.7 µM
- IC50 [3]: > 50 µM

Structure (SMILES): Clc1ccc2nc(Nc3nc4ccccc4s3)sc2c1
- IC50 ([1]; Homo sapiens, U-937, 48 h): > 50 µM
- IC50 [2]: 45.4 µM
- IC50 [3]: > 50 µM

Structure (SMILES): Fc1ccc2nc(Nc3nc4ccc(F)cc4s3)sc2c1
- IC50 ([1]; Homo sapiens, U-937, 48 h): 27.4 µM
- IC50 [2]: 17.5 µM
- IC50 [3]: 47.5 µM

Structure (SMILES): Fc1ccc(NC(=S)Nc2nc3c(Cl)cccc3s2)cc1
- IC50 ([1]; Homo sapiens, U-937, 48 h): > 50 µM
- IC50 [2]: > 50 µM
- IC50 [3]: > 50 µM

Structure (SMILES): Cc1ccc2nc(NC(=S)Nc3ccccc3)sc2c1
- IC50 ([1]; Homo sapiens, U-937, 48 h): > 50 µM
- IC50 [2]: > 50 µM
- IC50 [3]: > 50 µM

Structure (SMILES): COc1cc([C@@H]2c3cc4c(cc3[C@@H](O[C@@H]3O[C@@H]5CO[C@@H](C)O[C@H]5[C@H](O)[C@H]3O)[C@H]3COC(=O)[C@H]23)OCO4)cc(OC)c1O [ETOPOSIDE]
- IC50 [3]: 18.7 µM
- Ratio IC50 [4]: 9
- Ratio IC50 [5]: 9

Structure (SMILES): S=C(Nc1ccc(Cl)cc1)Nc1nc2ccccc2s1
- IC50 ([1]; Homo sapiens, U-937, 48 h): > 50 µM
- IC50 [2]: 39 µM
- IC50 [3]: > 50 µM

Structure (SMILES): Fc1ccc2nc(Nc3nc4ccc(Cl)cc4s3)sc2c1
- IC50 ([1]; Homo sapiens, U-937, 48 h): > 50 µM
- IC50 [2]: 41 µM
- IC50 [3]: 41.9 µM

Structure (SMILES): Fc1ccc2nc(Nc3nc4c(Cl)cccc4s3)sc2c1
- IC50 ([1]; Homo sapiens, U-937, 48 h): > 50 µM
- IC50 [2]: 36.2 µM
- IC50 [3]: > 50 µM

Structure (SMILES): S=C(Nc1ccccc1)Nc1nc2c(Cl)cccc2s1
- IC50 ([1]; Homo sapiens, U-937, 48 h): > 50 µM
- IC50 [2]: 31.8 µM
- IC50 [3]: > 50 µM

Structure (SMILES): CCOc1ccc2nc(NC(=S)Nc3ccc(F)cc3)sc2c1
- IC50 ([1]; Homo sapiens, U-937, 48 h): 28.1 µM
- IC50 [2]: 39.5 µM
- IC50 [3]: > 50 µM

Structure (SMILES): CCOc1ccc2nc(Nc3nc4ccc(F)cc4s3)sc2c1
- IC50 ([1]; Homo sapiens, U-937, 48 h): 26.6 µM
- IC50 [2]: 39 µM
- IC50 [3]: 33.2 µM

Structure (SMILES): c1ccc2sc(Nc3nc4ccccc4s3)nc2c1
- IC50 ([1]; Homo sapiens, U-937, 48 h): 40 µM
- IC50 [2]: 28.8 µM
- IC50 [3]: > 50 µM

Structure (SMILES): S=C(Nc1ccccc1)Nc1nc2ccccc2s1
- IC50 ([1]; Homo sapiens, U-937, 48 h): > 50 µM
- IC50 [2]: 36.5 µM
- IC50 [3]: > 50 µM

Structure (SMILES): Clc1cccc2sc(Nc3nc4ccccc4s3)nc12
- IC50 ([1]; Homo sapiens, U-937, 48 h): > 50 µM
- IC50 [2]: > 50 µM
- IC50 [3]: 29.5 µM

Structure (SMILES): Cc1ccc2nc(Nc3nc4ccccc4s3)sc2c1
- IC50 ([1]; Homo sapiens, U-937, 48 h): 48.4 µM
- IC50 [2]: 34.2 µM
- IC50 [3]: > 50 µM

Structure (SMILES): Cc1ccc2nc(NC(=S)Nc3ccc(F)cc3)sc2c1
- IC50 ([1]; Homo sapiens, U-937, 48 h): > 50 µM
- IC50 [2]: 36.9 µM
- IC50 [3]: > 50 µM

Structure (SMILES): Fc1ccc2nc(NC(=S)Nc3ccc(Cl)cc3)sc2c1
- IC50 ([1]; Homo sapiens, U-937, 48 h): 18.7 µM
- IC50 [2]: 31.2 µM
- IC50 [3]: 48.1 µM

Structure (SMILES): CCOc1ccc2nc(NC(=S)Nc3ccccc3)sc2c1
- IC50 ([1]; Homo sapiens, U-937, 48 h): 37.7 µM
- IC50 [2]: 43.8 µM
- IC50 [3]: > 50 µM

Structure (SMILES): Fc1ccc2nc(Nc3nc4ccccc4s3)sc2c1
- IC50 ([1]; Homo sapiens, U-937, 48 h): 40.6 µM
- IC50 ([1]; u-937): 43.5 µM
- IC50 [2]: > 50 µM
- IC50 [3]: > 50 µM

Structure (SMILES): Fc1ccc(NC(=S)Nc2nc3ccc(F)cc3s2)cc1
- IC50 ([1]; Homo sapiens, U-937, 48 h): 16.2 µM
- IC50 [2]: 34.6 µM
- IC50 [3]: 47.7 µM

Structure (SMILES): CCOc1ccc2nc(Nc3nc4ccccc4s3)sc2c1
- IC50 ([1]; Homo sapiens, U-937, 48 h): > 50 µM
- IC50 [2]: 37.1 µM
- IC50 [3]: > 50 µM
